Laboratory results taken from ChEMBL document CHEMBL2434937, “Monoamine oxidase inhibitory activity of 3,5-biaryl-4,5-dihydro-1H-pyrazole-1-carboxylate derivatives” (Eur J Med Chem, 2013).

Key:
[1] = target: T1, Amine oxidase [flavin-containing] A (Homo sapiens, UniProt P21397); assay: Reversible inhibition of human recombinant MAO-A expressed in baculovirus infected […] insect cells at 300 nM incubated for 1 hr followed by compound washout by centrifugation-ultrafiltration method
T1 sequence (P21397 whole entry): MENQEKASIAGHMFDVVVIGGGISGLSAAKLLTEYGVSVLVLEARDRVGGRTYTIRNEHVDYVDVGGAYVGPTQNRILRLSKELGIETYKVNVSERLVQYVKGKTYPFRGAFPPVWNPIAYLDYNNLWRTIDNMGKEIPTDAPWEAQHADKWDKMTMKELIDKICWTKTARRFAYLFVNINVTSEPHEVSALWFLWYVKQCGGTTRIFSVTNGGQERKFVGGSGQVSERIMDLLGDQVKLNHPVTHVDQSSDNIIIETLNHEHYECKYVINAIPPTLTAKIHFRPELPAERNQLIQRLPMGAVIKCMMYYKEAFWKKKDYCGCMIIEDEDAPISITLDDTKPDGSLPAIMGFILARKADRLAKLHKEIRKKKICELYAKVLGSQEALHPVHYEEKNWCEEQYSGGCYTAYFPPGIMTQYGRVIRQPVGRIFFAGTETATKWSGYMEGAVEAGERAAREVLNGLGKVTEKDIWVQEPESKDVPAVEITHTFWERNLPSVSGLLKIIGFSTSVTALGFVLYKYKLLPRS
In short: (§1)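 Recombinant hMAO-A (baculovirus-infected BTI insect cells) preincubated with a single inhibitor concentration in 0.05 M sodium phosphate, pH 7.4, 1 h at 37°C. One aliquot kept at 4°C unwashed. Remainder ultrafiltered (30 kDa membrane, 9000x g, 20 min, 4°C), resuspended and spun twice more. Activity by Amplex Red/HRP H2O2 fluorescence. Percent inhibition vs vehicle controls, with and without washing.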

[2] = target: T1, Amine oxidase [flavin-containing] A; assay: Reversible inhibition of human recombinant MAO-A expressed in baculovirus infected […] insect cells at 300 nM after 1 hr by centrifugation-ultrafiltration method; in short: as §1

O=C(NCCN1CCOCC1)c1ccc(Cl)cc1 [MOCLOBEMIDE]
inhibition at 0.3 µM [1]: 9.56% | inhibition at 0.3 µM [2]: 89%
